High-throughput results (PubChem BioAssay)
In the library only some 7.4% were active in any assay of this set; here they are far more common.
M1 agonist = activates the M1 muscarinic receptor; CHO-M1 cells, Fluo-4 calcium fluorescence, agonist mode; stronger effect = higher value; B-score at 10 µM; hit rate 3% among 64,000; AID 626;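 active = fluorescence rise, raw or as B-score row- and column-corrected plate score, outside the 99.7% band of its plate's samples, either direction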
Jurkat viability = cytotoxic compounds reducing Jurkat cell viability | Jurkat E6.1 viability, ATP luminescence, 48 h | inhibition, % at 4 µM | hit rate 1.2% among 56,000 | AID 463;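 active = inhibition above the mean inhibition of all tested compounds plus 3 SD, cut at about 28% in these data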
S1P3 ag = activates the human S1P3 receptor; hit rate 0.1% among 60,000; S1P3 NFAT-BLA reporter cells, agonism, FRET ratio; relative to 1 µM S1P, basal subtracted; activation, % at 4.5 µM; Q99500;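 active = activation above the screen-wide mean plus 3 SD, cut at about 4.5% in these data, passing the limit was not always enough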
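Assay system: stable CHO line with human S1P3, Gα16, NFAT-BLA reporter; Detection: FRET β-lactamase substrate fluorescence, excitation 405 nm, 460/535 nm emission ratio, background-subtracted; Read-out: percent activation versus median 1 µM S1P response, basal-subtracted, per plate; Incubation: cells plated overnight, compound 4 h 37 °C, substrate 2 h RT.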
M1 antag = M1 muscarinic receptor (rat) antagonism | P08482 | CHO-M1 cells, Fluo-4 calcium, ACh EC80 antagonist mode; stronger effect = lower value | B-score at 10 µM | hit rate 3.4% among 64,000 | AID 628;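 active = calcium fluorescence response, raw or row-and-column corrected B-score, differing from the plate sample mean either way at a set confidence level, mostly lower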
S1P1 ag-PAM = agonists and agonism potentiators of human S1P1 receptor | P21453 | hit rate 0.57% among 56,000 | S1P1 CRE-bla cells, forskolin, beta-lactamase FRET, potentiator mode; S1P1 agonist co-added at EC20, 2 nM; 100% = saturating reference agonist, 0% = basal | activation, % at 9.5 µM;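 active = activation above a cutoff set at the mean activation of all tested compounds plus 3 SD, cut at about 54% in these data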;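 note: forskolin at 4 µM as EC80 and the EC20 agonist is SEW2871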
JNK3 blocker = inhibitors of human JNK3 kinase; P53779; purified JNK3 kinase activity, HTS; inhibition, % at 8 µM; hit rate 0.61% among 60,000; AID 746; in the data active = inhibition above about 17%
M1 ag confirm = confirmation of rat M1 muscarinic receptor agonists | shares compounds with M1 agonist | CHO-M1 cells, Fluo-4 calcium fluorescence, agonist mode; actives lie on both sides | fluorescence change (max-min) at 10 µM | hit rate 19% among 1,700;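 active = fluorescence change differs from the solvent-only DMSO control mean at a set confidence level in both duplicate runs; inconclusive = differs from solvent-only control mean in just one of two runs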;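 note: an EC20 dose of acetylcholine follows compound addition during the same imaging run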
M4 ag counter = rat M4 muscarinic agonism, M1 counter-screen; hit rate 9% among 1,700; CHO M4/Gqi5 cells, Fluo-4 calcium fluorescence, agonist mode; actives lie on both sides; shares compounds with M1 agonist; fluorescence change (max-min) at 10 µM;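 active = fluorescence change differing from the plate's solvent-only control wells at 99.7% confidence in both duplicates, whether higher or lower; inconclusive = differs from solvent controls in only one of two duplicates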
Target sequence (P08485 whole entry, looked up): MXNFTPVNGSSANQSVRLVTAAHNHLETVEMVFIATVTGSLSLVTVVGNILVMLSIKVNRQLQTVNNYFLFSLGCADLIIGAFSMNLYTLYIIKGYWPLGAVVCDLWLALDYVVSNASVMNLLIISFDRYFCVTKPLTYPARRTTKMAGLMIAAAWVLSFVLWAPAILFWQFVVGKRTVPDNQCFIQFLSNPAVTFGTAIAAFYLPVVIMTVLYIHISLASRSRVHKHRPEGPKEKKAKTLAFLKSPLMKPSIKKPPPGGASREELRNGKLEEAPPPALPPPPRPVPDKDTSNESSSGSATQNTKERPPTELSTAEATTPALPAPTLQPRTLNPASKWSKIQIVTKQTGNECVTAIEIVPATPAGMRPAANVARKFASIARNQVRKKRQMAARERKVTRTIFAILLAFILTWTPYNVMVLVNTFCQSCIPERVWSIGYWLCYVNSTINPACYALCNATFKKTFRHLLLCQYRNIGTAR
A number is an active result; n = inactive; u = inconclusive; x = no result given.

SMILES	M1 agonist	Jurkat viability	S1P3 ag	M1 antag	S1P1 ag-PAM	JNK3 blocker	M1 ag confirm	M4 ag counter
CC(=O)c1cccc(NC(=O)NC(C)c2ccncc2)c1 (stereo not drawn)	n	n	n	n	n	n	x	x
CCOc1cc(NC(=O)c2ccco2)c(OCC)cc1NC(=O)CCc1ccc(OC)cc1	n	n	n	n	n	n	x	x
CCOC(=O)c1sc(N(Cc2ccccc2)C(=O)CSc2nnc(C3CC3)n2N)nc1C	n	x	x	n	x	x	x	x
CCOC(=O)N1CCN(c2ncnc3c2[nH]c2ccc(OC)cc23)CC1	2.1	x	n	n	n	n	u	n
O=C(NC1CCCc2ccccc21)C1CCC(CNc2c(N3CCOCC3)c(=O)c2=O)CC1 (stereo not drawn)	n	n	n	n	n	n	x	x
O=C(Cn1ncc2c(=O)oc3ccccc3c21)N1CCc2ccccc2C1	n	n	n	n	n	n	x	x
C=C(C)Cn1c(-c2ccc(OC)cc2)nc2ccccc21	n	x	n	n	n	n	x	x
Cc1[nH]c(=O)[nH]c(=O)c1S(=O)(=O)N1CCCC1	n	x	n	n	n	n	x	x
Cc1cc(NC(=O)CS(=O)(=O)c2cn(Cc3ccc(F)cc3)c3ccccc23)no1	n	n	n	n	n	n	x	x
Cc1ccc2c(c1)N(CC(=O)NC1CCC(C)CC1)C(=O)CO2 (stereo not drawn)	n	n	n	n	n	n	x	x
CCCCCCC1/C(=N/O)CCC1C(=O)OC (stereo not drawn)	n	n	n	n	n	n	x	x
CC(C)CC(C(=O)Nc1oc(-c2ccco2)c(-c2ccco2)c1C#N)N1C(=O)c2ccccc2C1=O (stereo not drawn)	12.6	n	n	-1.94	n	n	n	n
Cc1c(C(=O)O)c2cc(O)ccc2n1-c1ccccc1	n	n	n	n	n	n	x	x
CCOC(=O)Cc1c(C)c2c(C)nn(-c3ccccc3)c2oc1=O	n	x	x	n	x	x	x	x
CC(=O)Oc1ccc2cc(-c3nc4ccccc4n3C)c(=O)oc2c1	5.8	n	5.7	n	n	n	n	n
NC(=O)c1cnn2c(C(F)(F)F)cc(-c3ccc(F)cc3)nc12	n	n	n	n	n	n	x	x
COc1ccc(C2C(C(=O)Nc3cc(C)on3)c3ccccc3C(=O)N2C)cc1OC (stereo not drawn)	n	x	x	n	x	x	x	x
Cc1ccc(S(=O)(=O)N2CCC(C(=O)N[C@@H](Cc3ccccc3)C(=O)O)CC2)cc1	1.6	n	n	n	n	n	n	u
CC1Cc2ccccc2N1C(=O)CCNS(=O)(=O)c1cccc2nsnc12 (stereo not drawn)	2.66	n	n	n	n	n	u	u
CCOC(=O)C1CCN(c2c(N3CCCC(C(=O)OCC)C3)c(=O)c2=O)CC1 (stereo not drawn)	26.6	n	n	n	n	n	n	u
COc1cccc(-n2nnc3c(=O)n(CC(=O)N4CCC(Cc5ccccc5)CC4)cnc32)c1	n	x	x	n	x	x	x	x
COc1ccc(OCC(O)Cn2c(=N)n(CCN3CCOCC3)c3ccccc32)cc1 (stereo not drawn)	7.47	n	n	n	n	n	n	n
COc1cccc(C(=O)N2CCN(C3CCC(c4ccccc4)CC3)CC2)c1OC (stereo not drawn)	18	n	n	-3.1	n	n	u	n
O=C(Nc1ccccc1N1CCN(C(=O)c2ccc(Cl)cc2)CC1)c1cc2ccccc2o1	4.6	n	n	2.8	n	n	n	u
O=C(c1cc2nc(-c3ccco3)cc(C(F)(F)F)n2n1)N1CCN(c2ccccn2)CC1	2.49	n	n	n	n	n	u	n
COCCOC(=O)C1=C(C)NC2=C(C(=O)CCC2)C1c1ccc2c(c1)OCO2 (stereo not drawn)	n	n	n	n	n	n	x	x
CCOC(=O)CC1=C(C(=O)OCC)C(c2ccc(OC)cc2OC)C(C#N)=C(N)O1 (stereo not drawn)	6.99	n	n	n	n	n	n	n
CC1S/C(=C(\C#N)C(=O)NCc2ccco2)N(c2ccc(F)cc2)C1=O (stereo not drawn)	n	n	n	n	n	n	x	x
CCOC(=O)N1CCN(c2cc(NCCC(=O)O)c3c4c(onc24)-c2ccccc2C3=O)CC1	14	n	n	n	n	n	n	n
Cc1cccn2c(=O)c3cc(C#N)c(=NC(=O)c4ccncc4)n(CCCOC(C)C)c3nc12	83	n	n	n	n	n	587	511
